Assay type in all cases: ADME
A short description of data set [1]: […] rate constant (10e7kAH) required for the formation of m-nitrothiophenol disulfide. In a few lines:
(§1)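 Isoalloxazine-catalyzed oxidation of m-nitrothiophenol to its disulfide was quantified by HPLC in phosphate buffer (0.08-0.4 M, pH 7-9) with ionic strength held at 0.4 M (KCl). Isoalloxazine stocks in dry methanol/dichloromethane were diluted into aqueous-methanolic reactions. At fixed pH, k_obs/[mNTP] was plotted against buffer base fraction. The slopes were then plotted against [AH]/[A−] to give k_AH (slope) and k_A− (intercept). Values are the mean of two determinations.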

Data set [2] can be described thus: General acid and general base rate constant (10e4kA-) required for the formation of m-nitrothiophenol disulfide. Summed up: as §1
Data set [3] in a line: Spontaneous rate constant (10e6 ko) required for the formation of m-nitrothiophenol disulfide. Summed up:
as §1

Experimental findings from ChEMBL document CHEMBL1125843, “Electron-deficient isoalloxazines: model systems for disulfide prodrug formation” (J Med Chem, 1991) are described below.

In turn, `Cn1c2nc(=O)n(CCCCCCCCS)c(=O)c-2nc2ccc(C#N)cc21` returned a kAH in data set [1] of 131.7 M⁻¹ s⁻¹. In data set [2], this compound registered a kA- of 2.3 M⁻¹ s⁻¹. In data set [3], the “k'o” value turned out to be 4.6 M⁻¹ s⁻¹.
In turn, `O=c1nc2n(-c3ccccc3)c3ccccc3nc-2c(=O)n1CCCCCCCCS` gave a kAH in data set [1] of 6.8 M⁻¹ s⁻¹. Besides, the kA- in data set [2] came to 0.1 M⁻¹ s⁻¹. The “k'o” value in data set [3] was 3 M⁻¹ s⁻¹.
